According to ChEMBL document CHEMBL1649151, “Urinary bactericidal activity of Doripenem versus that of levofloxacin in patients with complicated urinary tract infections or pyelonephritis” (Antimicrob Agents Chemother, 2009):
≈ marks a conversion by molar mass, not a printed value.

Tests used:
Escherichia coli [1] = assay: Antimicrobial activity against Escherichia coli 2062716 B-R isolated from patient with pyelonephritis assessed as >3-log reduction in urinary bacterial titer after 8 hrs; format: functional, Urine
In short: (§1)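 Patient urine was collected on day 3 of i.v. therapy (steady state) over 4-h intervals after infusion start, stored at –80°C, and sterile filtered. It was twofold serially diluted (1:0 to 1:131,072) in the patient's own pre-dose drug-free urine, inoculated to 1.0 x 10^6–9.5 x 10^6 CFU/ml, and incubated for 18 h at 37°C. Subcultures were grown on blood agar for 24 h. The UBT is the reciprocal of the highest dilution giving >99.9% kill.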

Escherichia coli [2] = assay: Antimicrobial activity against Escherichia coli 1780064 A-X isolated from patient with pyelonephritis by Etest; format: functional
Pseudomonas aeruginosa [3] = assay: Antimicrobial activity against Pseudomonas aeruginosa 1821383 B-E isolated from patient with pyelonephritis assessed as >3-log reduction in urinary bacterial titer after 12 hrs; format: functional, Urine
Escherichia coli [4] = assay: Antimicrobial activity against Escherichia coli 2062716 B-R isolated from patient with pyelonephritis assessed as >3-log reduction in urinary bacterial titer after 4 hrs; format: functional, Urine; in short: as §1
Escherichia coli [5] = assay: Antimicrobial activity against Escherichia coli 1655646 A-Y isolated from patient with pyelonephritis assessed as >3-log reduction in urinary bacterial titer after 16 hrs; format: functional, Urine
In short: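 Urine was collected before dosing and on day 3 of i.v. therapy (steady state), in 4-h intervals from infusion start (0–4 to 20–24 h), stored at −80°C and sterile filtered. It was serially diluted twofold (1:0 to 1:131,072) in the patient's drug-free pre-dose urine. Microdilution used an inoculum of 1.0 x 10^6–9.5 x 10^6 CFU/ml, incubated 18 h at 37°C, then subcultured 24 h on blood agar. The endpoint was >99.9% kill, reported as reciprocal titer.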

[6] = system: Staphylococcus epidermidis; assay: Antimicrobial activity against Staphylococcus epidermidis 1949822 B-J isolated from patient with pyelonephritis assessed as >3-log reduction in urinary bacterial titer after 20 hrs; format: functional, Urine
Staphylococcus aureus = assay: Antimicrobial activity against Staphylococcus aureus 2215767-9 B-S isolated from patient with pyelonephritis assessed as >3-log reduction in urinary bacterial titer after 12 hrs; format: functional, Urine
Pseudomonas aeruginosa [7] = assay: Antimicrobial activity against Pseudomonas aeruginosa 1821383 B-E isolated from patient with pyelonephritis assessed as >3-log reduction in urinary bacterial titer after 8 hrs; format: functional, Urine
Serratia marcescens = assay: Antimicrobial activity against Serratia marcescens 2297260 B-U isolated from patient with pyelonephritis assessed as >3-log reduction in urinary bacterial titer after 16 hrs; format: functional, Urine
Escherichia coli [8] = assay: Antimicrobial activity against Escherichia coli 2062716 B-R isolated from patient with pyelonephritis assessed as >3-log reduction in urinary bacterial titer after 20 hrs; format: functional, Urine; in short: as §1
Escherichia coli [9] = assay: Antimicrobial activity against Escherichia coli 2297257 B-W isolated from patient with pyelonephritis assessed as >3-log reduction in urinary bacterial titer after 24 hrs; format: functional, Urine
Escherichia coli [10] = assay: Antimicrobial activity against Escherichia coli 1889646 B-F isolated from patient with pyelonephritis assessed as >3-log reduction in urinary bacterial titer after 4 hrs; format: functional, Urine
In short: (§2)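 Urine was collected on day 3 of i.v. therapy (steady state) over 4-h intervals from infusion start (0–4 to 20–24 h), stored at –80°C and sterile filtered. It was serially diluted twofold (1:0 up to 1:131,072) in the patient's own pre-dose drug-free urine. Microdilution used a final inoculum of 1.0 x 10^6 to 9.5 x 10^6 CFU/ml, incubated 18 h at 37°C in air. 10 µl was subcultured onto 5% blood Columbia agar for 24 h at 37°C. The bactericidal endpoint was >99.9% (>3-log) kill, reported as a reciprocal titer.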

[11] = system: Staphylococcus haemolyticus; assay: Antimicrobial activity against Staphylococcus haemolyticus 1949819 B-M isolated from patient with pyelonephritis by Etest; format: functional
Escherichia coli [12] = assay: Antimicrobial activity against Escherichia coli 1949826 B-L isolated from patient with pyelonephritis by Etest; format: functional
Escherichia coli [13] = assay: Antimicrobial activity against Escherichia coli 1949825 B-K isolated from patient with pyelonephritis assessed as >3-log reduction in urinary bacterial titer after 20 hrs; format: functional, Urine; in short: as §1
Escherichia coli [14] = assay: Antimicrobial activity against Escherichia coli 1889646 B-F isolated from patient with pyelonephritis assessed as >3-log reduction in urinary bacterial titer after 16 hrs; format: functional, Urine; in short: as §2
[15] = T>MIC in Pseudomonas aeruginosa infected in thigh of neutropenic mouse at 500 mg/kg, iv administered every 8 hrs; format: functional
Escherichia coli [16] = assay: Antimicrobial activity against Escherichia coli 1949826 B-L isolated from patient with pyelonephritis assessed as >3-log reduction in urinary bacterial titer after 24 hrs; format: functional, Urine; in short: as §1
Escherichia coli [17] = assay: Antimicrobial activity against Escherichia coli 1949826 B-L isolated from patient with pyelonephritis assessed as >3-log reduction in urinary bacterial titer after 12 hrs; format: functional, Urine; in short: as §1

Compound	urinary bactericidal titer (Escherichia coli [1]) [reciprocal titer]	MIC (Escherichia coli [2]) [µg/mL]	urinary bactericidal titer (Pseudomonas aeruginosa [3]) [reciprocal titer]	urinary bactericidal titer (Escherichia coli [4]) [reciprocal titer]	urinary bactericidal titer (Escherichia coli [5]) [reciprocal titer]	urinary bactericidal titer [6] [reciprocal titer]	urinary bactericidal titer (Staphylococcus aureus) [reciprocal titer]	urinary bactericidal titer (Pseudomonas aeruginosa [7]) [reciprocal titer]	urinary bactericidal titer (Serratia marcescens) [reciprocal titer]	urinary bactericidal titer (Escherichia coli [8]) [reciprocal titer]	urinary bactericidal titer (Escherichia coli [9]) [reciprocal titer]	urinary bactericidal titer (Escherichia coli [10]) [reciprocal titer]	MIC [11] [µg/mL]	MIC (Escherichia coli [12]) [µg/mL]	urinary bactericidal titer (Escherichia coli [13]) [reciprocal titer]	urinary bactericidal titer (Escherichia coli [14]) [reciprocal titer]	fT>MIC [15] [%]	urinary bactericidal titer (Escherichia coli [16]) [reciprocal titer]	urinary bactericidal titer (Escherichia coli [17]) [reciprocal titer]
C[C@H]1COc2c(N3CCN(C)CC3)c(F)cc3c(=O)c(C(=O)O)cn1c23.C[C@H]1COc2c(N3CCN(C)CC3)c(F)cc3c(=O)c(C(=O)O)cn1c23.O [LEVOFLOXACIN]	512	0.047	128	1024	1024	2	1	128	128	128	–	–	–	–	–	–	–	–	–
C[C@@H](O)[C@H]1C(=O)N2C(C(=O)O)=C(S[C@@H]3CN[C@H](CNS(N)(=O)=O)C3)[C@H](C)[C@H]12 [DORIPENEM]	–	–	–	–	–	–	–	–	–	–	4096	65500	1 (≈ 2.38 µM)	0.03 (≈ 0.0713 µM)	4096	8192	20	16400	131000
